Data reported in ChEMBL document CHEMBL4689842, “EUbOPEN Chemogenomics Library wave 1” (2021).

Key:
Type in all cases: toxicity, cell-based
HEK-293T = assay: Incucyte cell viability with HEK293T; details: human, 10 µM, compound concentration 10 uM; also: filed as whole numbers so only -1 and 0 and 1 occur
U2OS [1] = assay: Multiplex assay against U2OS; details: human
Procedure, shortened: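 Cells were classed with CellPathfinder machine-learning gating, first as Hoechst high-intensity objects or normal cells, then (normal cells) as healthy, pyknosed or fragmented nuclei, and finally (pyknosed cells) as mitotic or apoptotic. Staining of live cells at seeding used Hoechst33342, BioTracker Green Microtubule Cytoskeleton Dye, MitoTracker Red and Annexin V Alexa Fluor 680, with imaging on a CQ1 microscope at 37°C and 5% CO2 after compound addition. Tubulin, mitochondrial-mass and membrane-permeability phenotypes are per cents of healthy-nucleus cells.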

Fibroblast = assay: Incucyte cell viability with human fibroblast; details: 10 µM, compound concentration 10 uM; also: filed as whole numbers so only -1 and 0 and 1 occur
U2OS [2] = assay: Incucyte cell viability with U2OS; details: human, 10 µM, compound concentration 10 uM; also: filed as whole numbers so only -1 and 0 and 1 occur
[3] = 0 h, replicate number 1, timepoint 0 hours
[4] = 12 h, replicate number 1, timepoint 12 hours
[5] = 18 h, replicate number 1, timepoint 18 hours
[6] = 24 h, replicate number 1, timepoint 24 hours
[7] = 12 h, 1 µM, compound concentration 1 uM, replicate 1
[8] = 12 h, 1 µM, compound concentration 1 uM, replicate 2
[9] = 12 h, 10 µM, compound concentration 10 uM, replicate 1
[10] = 12 h, 10 µM, compound concentration 10 uM, replicate 2
[11] = 24 h, 1 µM, compound concentration 1 uM, replicate 1
[12] = 24 h, 1 µM, compound concentration 1 uM, replicate 2
[13] = 24 h, 10 µM, compound concentration 10 uM, replicate 1
[14] = 24 h, 10 µM, compound concentration 10 uM, replicate 2
[15] = 48 h, 1 µM, compound concentration 1 uM, replicate 1
[16] = 48 h, 1 µM, compound concentration 1 uM, replicate 2
[17] = 48 h, 10 µM, compound concentration 10 uM, replicate 1
[18] = 48 h, 10 µM, compound concentration 10 uM, replicate 2
[19] = 6 h, replicate number 2, timepoint 6 hours

CCc1cc2c(cc1CC)CC(NC[C@H](O)c1ccc(O)c3[nH]c(=O)ccc13)C2 [INDACATEROL]
Growth Rate (HEK-293T; [3]): 0 | Growth Rate (HEK-293T; 6 h, replicate number 1, timepoint 6 hours): 0 | Growth Rate (HEK-293T; [4]): 0 | Growth Rate (HEK-293T; [5]): 0 | Growth Rate (HEK-293T; [6]): 0 | Population Apoptotic (%) (U2OS [1]; [7]): 41% | Population Fragmented Nuclei (%) (U2OS [1]; [7]): 10% | Population Healthy Nuclei (%) (U2OS [1]; [7]): 76% | Population Hoechst High Intensity Objects (%) (U2OS [1]; [7]): 7% | Population Membrane Permeable-Phenotype (%) (U2OS [1]; [7]): 2% | Population Mitochondria Different-Phenotype (%) (U2OS [1]; [7]): 10% | Population Mitotic Cells (%) (U2OS [1]; [7]): 58% | Population Normal (%) (U2OS [1]; [7]): 92% | Population Pyknosed Nuclei (%) (U2OS [1]; [7]): 13% | Population Tubulin-Different-Phenotype (%) (U2OS [1]; [7]): 11% | Total Cell Count (U2OS [1]; [7]): 185 | Population Apoptotic (%) (U2OS [1]; [8]): 33% | Population Fragmented Nuclei (%) (U2OS [1]; [8]): 3% | Population Healthy Nuclei (%) (U2OS [1]; [8]): 92% | Population Membrane Permeable-Phenotype (%) (U2OS [1]; [8]): 1% | Population Mitochondria Different-Phenotype (%) (U2OS [1]; [8]): 11% | Population Mitotic Cells (%) (U2OS [1]; [8]): 66% | Population Pyknosed Nuclei (%) (U2OS [1]; [8]): 4% | Population Tubulin-Different-Phenotype (%) (U2OS [1]; [8]): 14% | Total Cell Count (U2OS [1]; [8]): 71 | Population Fragmented Nuclei (%) (U2OS [1]; [9]): 18% | Population Healthy Nuclei (%) (U2OS [1]; [9]): 54% | Population Hoechst High Intensity Objects (%) (U2OS [1]; [9]): 4% | Population Membrane Permeable-Phenotype (%) (U2OS [1]; [9]): 22% | Population Mitochondria Different-Phenotype (%) (U2OS [1]; [9]): 95% | Population Normal (%) (U2OS [1]; [9]): 95% | Population Pyknosed Nuclei (%) (U2OS [1]; [9]): 27% | Population Tubulin-Different-Phenotype (%) (U2OS [1]; [9]): 90% | Total Cell Count (U2OS [1]; [9]): 139 | Population Apoptotic (%) (U2OS [1]; [10]): 68% | Population Fragmented Nuclei (%) (U2OS [1]; [10]): 15% | Population Healthy Nuclei (%) (U2OS [1]; [10]): 64% | Population Hoechst High Intensity Objects (%) (U2OS [1]; [10]): 6% | Population Membrane Permeable-Phenotype (%) (U2OS [1]; [10]): 23% | Population Mitochondria Different-Phenotype (%) (U2OS [1]; [10]): 98% | Population Mitotic Cells (%) (U2OS [1]; [10]): 31% | Population Normal (%) (U2OS [1]; [10]): 93% | Population Pyknosed Nuclei (%) (U2OS [1]; [10]): 19% | Population Tubulin-Different-Phenotype (%) (U2OS [1]; [10]): 88% | Total Cell Count (U2OS [1]; [10]): 71 | Population Apoptotic (%) (U2OS [1]; [11]): 36% | Population Fragmented Nuclei (%) (U2OS [1]; [11]): 11% | Population Healthy Nuclei (%) (U2OS [1]; [11]): 74% | Population Hoechst High Intensity Objects (%) (U2OS [1]; [11]): 6% | Population Membrane Permeable-Phenotype (%) (U2OS [1]; [11]): 2% | Population Mitochondria Different-Phenotype (%) (U2OS [1]; [11]): 11% | Population Mitotic Cells (%) (U2OS [1]; [11]): 63% | Population Normal (%) (U2OS [1]; [11]): 93% | Population Pyknosed Nuclei (%) (U2OS [1]; [11]): 13% | Population Tubulin-Different-Phenotype (%) (U2OS [1]; [11]): 9% | Total Cell Count (U2OS [1]; [11]): 184 | Population Apoptotic (%) (U2OS [1]; [12]): 14% | Population Fragmented Nuclei (%) (U2OS [1]; [12]): 4% | Population Healthy Nuclei (%) (U2OS [1]; [12]): 86% | Population Hoechst High Intensity Objects (%) (U2OS [1]; [12]): 3% | Population Membrane Permeable-Phenotype (%) (U2OS [1]; [12]): 0% | Population Mitochondria Different-Phenotype (%) (U2OS [1]; [12]): 10% | Population Mitotic Cells (%) (U2OS [1]; [12]): 85% | Population Normal (%) (U2OS [1]; [12]): 96% | Population Pyknosed Nuclei (%) (U2OS [1]; [12]): 9% | Population Tubulin-Different-Phenotype (%) (U2OS [1]; [12]): 12% | Total Cell Count (U2OS [1]; [12]): 73 | Population Apoptotic (%) (U2OS [1]; [13]): 78% | Population Fragmented Nuclei (%) (U2OS [1]; [13]): 24% | Population Healthy Nuclei (%) (U2OS [1]; [13]): 43% | Population Hoechst High Intensity Objects (%) (U2OS [1]; [13]): 4% | Population Membrane Permeable-Phenotype (%) (U2OS [1]; [13]): 50% | Population Mitochondria Different-Phenotype (%) (U2OS [1]; [13]): 96% | Population Mitotic Cells (%) (U2OS [1]; [13]): 21% | Population Normal (%) (U2OS [1]; [13]): 95% | Population Pyknosed Nuclei (%) (U2OS [1]; [13]): 32% | Population Tubulin-Different-Phenotype (%) (U2OS [1]; [13]): 79% | Total Cell Count (U2OS [1]; [13]): 174 | Population Apoptotic (%) (U2OS [1]; [14]): 89% | Population Fragmented Nuclei (%) (U2OS [1]; [14]): 11% | Population Healthy Nuclei (%) (U2OS [1]; [14]): 67% | Population Hoechst High Intensity Objects (%) (U2OS [1]; [14]): 6% | Population Membrane Permeable-Phenotype (%) (U2OS [1]; [14]): 59% | Population Mitochondria Different-Phenotype (%) (U2OS [1]; [14]): 100% | Population Mitotic Cells (%) (U2OS [1]; [14]): 10% | Population Normal (%) (U2OS [1]; [14]): 93% | Population Pyknosed Nuclei (%) (U2OS [1]; [14]): 20% | Population Tubulin-Different-Phenotype (%) (U2OS [1]; [14]): 86% | Total Cell Count (U2OS [1]; [14]): 78 | Population Apoptotic (%) (U2OS [1]; [15]): 45% | Population Fragmented Nuclei (%) (U2OS [1]; [15]): 7% | Population Healthy Nuclei (%) (U2OS [1]; [15]): 78% | Population Hoechst High Intensity Objects (%) (U2OS [1]; [15]): 4% | Population Membrane Permeable-Phenotype (%) (U2OS [1]; [15]): 2% | Population Mitotic Cells (%) (U2OS [1]; [15]): 54% | Population Normal (%) (U2OS [1]; [15]): 95% | Population Pyknosed Nuclei (%) (U2OS [1]; [15]): 14% | Population Tubulin-Different-Phenotype (%) (U2OS [1]; [15]): 6% | Total Cell Count (U2OS [1]; [15]): 181 | Population Apoptotic (%) (U2OS [1]; [16]): 0% | Population Fragmented Nuclei (%) (U2OS [1]; [16]): 6% | Population Healthy Nuclei (%) (U2OS [1]; [16]): 87% | Population Hoechst High Intensity Objects (%) (U2OS [1]; [16]): 5% | Population Membrane Permeable-Phenotype (%) (U2OS [1]; [16]): 8% | Population Mitochondria Different-Phenotype (%) (U2OS [1]; [16]): 12% | Population Mitotic Cells (%) (U2OS [1]; [16]): 100% | Population Normal (%) (U2OS [1]; [16]): 94% | Population Pyknosed Nuclei (%) (U2OS [1]; [16]): 5% | Population Tubulin-Different-Phenotype (%) (U2OS [1]; [16]): 11% | Total Cell Count (U2OS [1]; [16]): 69 | Population Apoptotic (%) (U2OS [1]; [17]): 84% | Population Fragmented Nuclei (%) (U2OS [1]; [17]): 23% | Population Healthy Nuclei (%) (U2OS [1]; [17]): 30% | Population Hoechst High Intensity Objects (%) (U2OS [1]; [17]): 9% | Population Membrane Permeable-Phenotype (%) (U2OS [1]; [17]): 38% | Population Mitochondria Different-Phenotype (%) (U2OS [1]; [17]): 96% | Population Mitotic Cells (%) (U2OS [1]; [17]): 15% | Population Normal (%) (U2OS [1]; [17]): 90% | Population Pyknosed Nuclei (%) (U2OS [1]; [17]): 45% | Population Tubulin-Different-Phenotype (%) (U2OS [1]; [17]): 73% | Total Cell Count (U2OS [1]; [17]): 239 | Population Apoptotic (%) (U2OS [1]; [18]): 73% | Population Fragmented Nuclei (%) (U2OS [1]; [18]): 9% | Population Healthy Nuclei (%) (U2OS [1]; [18]): 53% | Population Hoechst High Intensity Objects (%) (U2OS [1]; [18]): 16% | Population Membrane Permeable-Phenotype (%) (U2OS [1]; [18]): 49% | Population Mitochondria Different-Phenotype (%) (U2OS [1]; [18]): 100% | Population Mitotic Cells (%) (U2OS [1]; [18]): 26% | Population Normal (%) (U2OS [1]; [18]): 83% | Population Pyknosed Nuclei (%) (U2OS [1]; [18]): 37% | Population Tubulin-Different-Phenotype (%) (U2OS [1]; [18]): 67% | Total Cell Count (U2OS [1]; [18]): 122 | Growth Rate (Fibroblast; [3]): 1 | Growth Rate (Fibroblast; [19]): 0 | Growth Rate (Fibroblast; [4]): 0 | Growth Rate (Fibroblast; [5]): 0 | Growth Rate (Fibroblast; [6]): 0 | Growth Rate (U2OS [2]; [3]): 1 | Growth Rate (U2OS [2]; [19]): 1 | Growth Rate (U2OS [2]; [4]): 1 | Growth Rate (U2OS [2]; 12 h, replicate number 2, timepoint 12 hours): 0 | Growth Rate (U2OS [2]; [5]): 0 | Growth Rate (U2OS [2]; [6]): 0
